Shown are actives, neighbours in structure and some others; about 1.9% of the full set was active somewhere.
Runt-CBFb FRET – inhibitors of human RUNX1 Runt domain binding to CBFb; Q01196+Q13951; Cerulean-Runt/Venus-CBFb FRET ratio 530/480, 1 h; inhibition, % at 20 µM; actives 0.46% (n = 220,000); AID 1496;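 active = inhibition over about 50% at 20 µM in the single-dose screen, limit read from the data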;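 note: 0% = DMSO wells and 100% = excess unlabeled CBFb competitor control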
Target sequence (Q01196 whole entry, looked up, the tested form may be a part): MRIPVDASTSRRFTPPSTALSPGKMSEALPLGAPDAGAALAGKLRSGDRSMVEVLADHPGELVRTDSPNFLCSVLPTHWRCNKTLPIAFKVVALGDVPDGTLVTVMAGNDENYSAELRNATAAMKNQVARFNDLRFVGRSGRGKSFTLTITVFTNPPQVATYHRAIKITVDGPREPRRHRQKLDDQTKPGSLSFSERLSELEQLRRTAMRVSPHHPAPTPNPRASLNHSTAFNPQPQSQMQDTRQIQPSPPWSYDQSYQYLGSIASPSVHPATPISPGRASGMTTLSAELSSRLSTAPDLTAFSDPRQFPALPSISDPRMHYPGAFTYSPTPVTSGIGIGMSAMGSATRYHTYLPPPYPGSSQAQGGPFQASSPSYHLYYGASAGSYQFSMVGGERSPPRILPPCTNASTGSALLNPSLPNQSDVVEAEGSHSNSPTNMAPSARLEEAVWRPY
Target sequence (Q13951 whole entry, looked up, the tested form may be a part): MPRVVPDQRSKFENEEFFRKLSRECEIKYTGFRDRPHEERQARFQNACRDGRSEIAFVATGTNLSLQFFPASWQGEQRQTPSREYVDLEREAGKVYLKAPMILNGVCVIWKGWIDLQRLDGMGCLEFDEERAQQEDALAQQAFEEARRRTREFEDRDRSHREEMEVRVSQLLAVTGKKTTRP
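System: Cerulean-labeled Runt domain protein | Quantity: 100 nM of each labeled protein | Schedule: 1 h compound exposure, room temperature | Detection: Fluorescence energy transfer, 422 nm excitation, 530/480 nm emission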
Hck-Nef inh – human Hck-Nef kinase inhibition | P08631 | Recombinant Hck-YEEI plus Nef, Z-Lyte FRET kinase assay | inhibition, % at 20 µM | actives 0.68% (n = 220,000) | AID 463187;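 active = Hck-Nef kinase inhibition above about 50%, limit read from the data; inactive = inhibition below that limit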;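 note: 0% = DMSO with Hck plus Nef and 100% = Hck alone without Nef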
RanGTP-Imp inh – inhibitors of RanGTP-importin-beta interaction, primary screen, biochemical, FRET, CFP-Ran, YFP-importin-beta, homogeneous | cell-free CFP-Ran/YFP-importin-beta FRET ratio | inhibition, % (test concentration not listed) | actives 1.1% (n = 300,000);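 active = more than half of the replicate wells show a fall in the fluorescence ratio signal beyond about 16%, limit read from the data, passing the limit was not always enough; inconclusive = exactly half of the replicate wells pass the set limit; inactive = fewer than half of replicates pass the limit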;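 note: 0% = DMSO wells and 100% = Ran loaded with GDP instead of GTP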
Runt-SMMHC FRET – Runt domain-CBFb-SMMHC interaction inhibition. Q01196+Q13951. Cerulean-Runt/Venus-CBFb-SMMHC FRET ratio 530/480, 1 h. inhibition, % at 20 µM. actives 0.74% (n = 220,000);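 active = mean inhibition across duplicate retests at 20 µM reaching about 50%, limit read from the data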;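 note: 0% = DMSO wells and 100% = wells with excess untagged CBFb-SMMHC; inhibitors lower the FRET ratio by blocking Runt binding to CBFb-SMMHC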
Tb hexokinase – blocks Trypanosoma brucei hexokinase 1 activity; recombinant TbHK1, G6PDH-coupled NADH A340; inhibition, % at 10 µM; actives 0.11% (n = 220,000);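 active = inhibition of 50% or more in the single-dose primary screen; inactive = inhibition below 50%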
Starred values were filed as active, the others as inactive; ? = inconclusive; nt = no result given.

SMILES	Runt-CBFb FRET	Hck-Nef inh	RanGTP-Imp inh	Runt-SMMHC FRET	Tb hexokinase
CC(CN1C(C)CCCC1C)OC(=O)c1cccc(Br)c1 (centres undefined)	nt	nt	-2	nt	nt
COC(=O)c1ccc(C(=O)OC)c(NC(=S)N2CC(C)CC(C)C2)c1 (centres undefined)	14	8	?	29	-6
COC(=O)c1ccc(C(=O)OC)c(NC(=S)N2CCCC(C)C2)c1 (centres undefined)	17	4	54*	34	-3
N#CCN(CC#N)C(=O)C1c2ccccc2Oc2ccccc21	nt	nt	0	nt	nt
Oc1ccc(/C=N/Nc2ccc(Cl)nn2)c(O)c1O	nt	nt	-3	nt	nt
CCOC(=O)c1nc(Nc2cc(C)cc(C)c2)c2ccccc2n1	-10	-17	1	-5	-9
CC1(C)C(=O)Nc2ccccc2N1C(=O)COC(=O)COc1ccc(C#N)cc1	nt	nt	-1	nt	nt
COc1ccc(Cn2c(=N)c(C(=O)NCC3CCCO3)cc3c(=O)n4ccccc4nc32)cc1 (centres undefined)	nt	nt	23*	nt	nt
Cc1ccc(Cn2nnc(C(=O)Nc3cc(C)ccc3C)c2N)cc1	-2	1	2	3	-9
Cc1ccsc1C(=O)NCc1ccc(F)cc1	nt	nt	2	nt	nt
CN(C(=S)Nc1ccc(F)cc1)C1(c2ccccc2Cl)CCCCC1=O (centres undefined)	88*	2	-2	0	-1
CCN1CCN(CC(=O)Nc2cc3c(cc2C(C)=O)OCO3)CC1	-2	14	6	3	-10
CCSc1ccc(-c2nn(-c3ccccc3)cc2/C=C(/C#N)C(=O)NC)cc1	8	11	nt	60*	-21
CN1CCc2nc(NC(=O)c3cccc(S(=O)(=O)N4CCc5ccccc54)c3)sc2C1	45	3	48*	84*	-14
CCCn1nc(NC(=O)C(C)(C)C)c2cc3cc(OC)ccc3nc21	nt	nt	67*	nt	nt
CC(=O)c1cccc(NC(=O)C2CCN(S(=O)(=O)c3c(C)n[nH]c3C)CC2)c1	100*	3	0	0	3
CC(=O)Nc1ccc(NC(=O)c2cccc(-c3cc4ccccc4oc3=O)c2)cc1	-42	14	-5	-2	-6
COc1ccc2nccc(/C=C/c3ccnc4ccc(OC)cc34)c2c1	0	-59	61*	82*	-33
C=CCSc1nc(N)c2c3c(sc2n1)CN(C)CC3	nt	nt	19*	nt	nt
O=C(/C=C/c1cn(CC(O)CN2CCCCC2)c2ccccc12)c1ccccc1 (centres undefined)	-18	0	-11	-64	-3
N#Cc1c2ccccc2nc2ccccc12	45	43	18*	98*	-19
O=C(Nc1cccc(-c2ccc(F)cc2)c1)C1CCCN(C(=O)c2cscn2)C1 (centres undefined)	nt	nt	4	nt	nt
COc1ccccc1Nc1nc(-c2ccccc2)nc2ccccc12	-2	5	-1	3	-3
CC(=O)C1C(c2ccncc2)NC(=O)NC1(O)C(F)(F)F (centres undefined)	2	6	3	-2	4
Cc1ccc(C(=O)Sc2cccccc2=O)cc1	nt	nt	4	nt	nt
SMILES	Runt-CBFb FRET	Hck-Nef inh	RanGTP-Imp inh	Runt-SMMHC FRET	Tb hexokinase
CCCN(CCC)CC(O)Cn1cc(/C=C/C(=O)c2ccccc2)c2ccccc21 (centres undefined)	-23	-33	29*	-90	0
Cc1ccc(CNc2ccc3c(c2)ncn3C)cc1	21	1	16*	7	-2
C=C(C)Cc1c(C)c(C#N)c2[nH]c3ccccc3n2c1=O	nt	nt	42*	nt	nt
CS(=O)(=O)N1CCN(c2ccc([N+](=O)[O-])c(NCc3ccccc3)c2)CC1	-4	2	2	-9	0
COc1ccc(C(=O)Oc2ccc3ccc(=O)oc3c2)cc1	nt	nt	0	nt	nt
CCc1nnc(NC(=O)C(C)C)s1	0	1	6	-1	1
CC1=NOC(=O)/C1=C\c1ccc(-c2cccc(Cl)c2)o1	21	7	3	55*	16
CCN(CCn1cccn1)C(=O)C1CCC(=O)N(CCc2cccc(F)c2)C1 (centres undefined)	nt	nt	-1	nt	nt
Cc1ccc(C(=O)Oc2cccnc2)cc1[N+](=O)[O-]	102*	5	1	2	0
N=C1C(=O)OCC1c1ccccc1NC(=O)CN1CCOCC1 (centres undefined)	-3	4	41*	3	2
COC(=O)C(C#N)c1nc2ccccc2nc1N1CCN(Cc2ccc3c(c2)OCO3)CC1 (centres undefined)	13	nt	-2	26	nt
Cc1ccc(NC(=O)COC(=O)CN2C(=O)c3ccccc3C2=O)cc1S(=O)(=O)N(C)C	0	-11	40*	1	9
O=c1cc(NCc2ccccc2)nc2n1CCCS2	-4	3	20*	1	6
O=C(Nc1ccccc1C(=O)N1CCN(Cc2ccccc2)CC1)c1ccccc1	nt	nt	0	nt	nt
C#CCOc1ccc(C2C3=C(CC(C)(C)CC3=O)N(CC(=O)O)C3=C2C(=O)CC(C)(C)C3)cc1	nt	nt	162*	nt	nt
CCOc1ccc(NC(=O)CN(C)S(=O)(=O)c2ccc3c(c2)CCC(=O)N3)cc1	2	8	0	60*	-7
CCCN1CNC(=S)N(c2ccccc2OCC)C1	-5	2	2	1	4
Cc1occc1C(=O)NNC1=CC(=O)CC(C)(C)C1	2	-4	26*	0	29
CCc1c(-c2ccccc2)nc2nc(C)c(C)nn12	0	9	50*	-4	-16
CC(=O)c1ccc(NC(=O)C2CCN(S(=O)(=O)c3cccs3)CC2)cc1	-1	5	0	2	-5
CSC1=N/C(=C\c2c(F)cccc2Cl)C(=O)S1	2	2	-2	2	-9
Cc1n[nH]c(C)c1S(=O)(=O)N1CCC(C(=O)Nc2cccc(F)c2)CC1	nt	nt	6	nt	nt
Cc1ccc(Cn2c(=N)c(C(=O)NCC3CCCO3)cc3c(=O)n4ccccc4nc32)cc1 (centres undefined)	nt	nt	161*	nt	nt
CCNC(=O)NC(=O)C(C)OC(=O)Cc1coc2cc3c(cc12)CCC3 (centres undefined)	-3	25	?	-1	-2
Cc1ccc(-c2nc(-c3nccc4ccccc34)oc2-c2ccccc2)cc1	7	33	1	72*	-27
SMILES	Runt-CBFb FRET	Hck-Nef inh	RanGTP-Imp inh	Runt-SMMHC FRET	Tb hexokinase
COc1ccc(OC)c(CNC(=O)CCC(=O)N2Cc3cccc(OC)c3Oc3ncccc32)c1	nt	nt	2	nt	nt
COc1ccc2oc(=N)c(-c3nnc4n3CCCCC4)cc2c1	5	-12	10	4	-5
COc1ccc(CNC(=O)c2cc3c(=O)n4ccccc4nc3n(Cc3ccco3)c2=N)cc1	nt	1	nt	nt	-4
O=C(c1ccc(NC(=S)NCc2ccco2)cc1)N1CCCCC1	9	1	1	3	-3
Clc1cccc(Cl)c1CSc1nnc(CN2CCOCC2)n1-c1ccccc1	2	1	0	-3	2
c1ccc(Oc2c3ccccc3nc3ccccc23)cc1	34	42	9	74*	-4
